# Experimental data from article PMC10250156 (Molecular Metabolism, 2023).
# Legend:
# [1] = Chiral HPLC analysis of zeaxanthin stereoisomers in tissues; type: in vivo; details: Isx^−/−/Bco2^−/− mice on 250 mg/kg 3R,3′R-zeaxanthin diet
# [2] = Light exposure experiment: zeaxanthin metabolites in eye and liver by HPLC; type: in vivo; details: albino Isx^−/−/Bco2^−/− mice, 250 mg/kg zeaxanthin, 4 weeks
# In short: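 Albino mice were fed the 250 mg/kg or control diet for 4 weeks after weaning. Three groups were used: 24 h/day darkness (DC), a 12/12 h light/dark cycle (L/DC), or L/DC plus twice-weekly light stress from week 2 (LS). For light stress, mice were dark-adapted overnight, pupils were dilated with 1% tropicamide, and mice received 85,000 lux white light for 2 min. Whole eye and liver carotenoids were then quantified by HPLC.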
# [3] = type: in vivo, mice
# In short: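 Male and female mice were fed vitamin A-free diets for 4 weeks from weaning; the WT cohort received the 250 mg/kg diet. Tissues were weighed and snap-frozen at -80 °C. Carotenoids were extracted under dim red light from about 25 mg of intestinal segments, liver or eWAT, 100 uL serum, or one whole eye. Analysis was normal-phase silica HPLC with diode-array detection. Data are means ± SD, n=5 (eWAT: 3 females, 2 males); two-way ANOVA.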
# [4] = HPLC analysis of zeaxanthin content in fecal matter during dietary intervention; type: in vivo, mice; details: 50 mg/kg zeaxanthin supplementation, 28 days
# In short: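 Mice were fed vitamin A-free diets starting at weaning. Feces were collected on days 0, 1, 2, 4, 7, 14, 21 and 28 of the 28-day intervention. Carotenoids were extracted from about 25 mg feces under dim red light (<600 nm). Zeaxanthin was quantified by HPLC.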
# [5] = Food intake and liver weight during zeaxanthin dietary intervention; type: in vivo; details: Bco2^−/− and Isx^−/−/Bco2^−/− mice, 0, 50, 250 mg/kg diet
# In short: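 Male and female mice were placed on vitamin A-free diets after weaning at 4 weeks old, for 4 weeks. Zeaxanthin was given as water-soluble beadlets incorporated into the diet. Fresh diet was given weekly, and body weight was recorded then. Food consumption was the leftover food per cage divided by the number of mice in the cage. At study end, mice were anaesthetised and livers dissected and weighed.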
# [6] = tested on: albino Isx^−/−/Bco2^−/− mice; experiment: Skin colour phenotype of supplemented albino mice; type: in vivo; details: 250 mg/kg zeaxanthin, 4 weeks, hypercarotenemia
# In short: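 Albino mice were fed a vitamin A-free diet containing 250 mg/kg zeaxanthin or no zeaxanthin (control) for 4 weeks, starting immediately after weaning. Skin colour of the ears, eyelids and nostrils was inspected and photographed.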
# [7] = tested on: albino Isx^−/−/Bco2^−/− mice; experiment: Optical coherence tomography; type: in vivo; details: 250 mg/kg versus 0 mg/kg, 4 weeks
# [8] = tested on: albino Isx^−/−/Bco2^−/− mice; experiment: Electroretinography; type: in vivo; details: 250 mg/kg versus 0 mg/kg, 4 weeks
structure (smiles),measurement,setting,value
"CC1=C(/C=C/C(C)=C/C=C/C(C)=C/C=C/C=C(C)/C=C/C=C(C)/C=C/C2=C(C)C[C@H](O)CC2(C)C)C(C)(C)C[C@H](O)C1 [3R, 3′S-zeaxanthin]",presence in the eyes by chiral HPLC,[1],"no peak with a retention time of 3R, 3′S-zeaxanthin was detected"
"CC1=CC(=O)CC(C)(C)C1/C=C/C(C)=C/C=C/C(C)=C/C=C/C=C(C)/C=C/C=C(C)/C=C/C1C(C)=CC(=O)CC1(C)C (centres unmarked) [oxidized zeaxanthin, ε,ε-carotene 3, 3′-dione]",concentration in the eyes of L/DC and LS groups compared to DC group,[2],increased
"CC1=C(/C=C/C(C)=C/C=C/C(C)=C/C=C/C=C(C)/C=C/C=C(C)/C=C/C2=C(C)C[C@@H](O)CC2(C)C)C(C)(C)C[C@H](O)C1 [zeaxanthin, 3R,3′R-zeaxanthin]",form of zeaxanthin detectable in liver,"[3]; 50 mg zeaxanthin diet, Bco2^−/− and Isx^−/−/Bco2^−/− mice, 4 weeks",only the oxidized form of zeaxanthin became detectable
same,"total zeaxanthin in eWAT, Isx^−/−/Bco2^−/− versus Bco2^−/− mice","[3]; 50 mg/kg or 250 mg/kg diet, 4 weeks",significantly higher amounts
same,concentration of carotenoids in eWAT and eyes compared with kidney and serum,"[3]; 50 mg/kg zeaxanthin, Bco2^−/− and Isx^−/−/Bco2^−/− mice",two-fold higher
same,amount of zeaxanthin in jejunum relative to other parts of the intestine,"[3]; WT mice, 250 mg/kg diet, 4 weeks, major metabolite parent compound",highest amount
same,"fecal zeaxanthin excretion, Isx^−/−/Bco2^−/− versus Bco2^−/− mice",[4],excreted less zeaxanthin
same,effect on food intake,[5],did not affect food intake
same,liver weight between dietary groups,[5]; 4 weeks,no significant difference in liver weight
same,"skin phenotype (ears, eyelids, nostrils)",[6],yellow skin color phenotype
same,"OCT: retinal morphology, supplemented versus non-supplemented mice",[7],no differences in the stratification of the retinal layers
same,ERG responses under photopic and scotopic conditions,[8],normal responses
same,total zeaxanthin or its oxidized form in liver between light treatment groups,[2],no light-dependent increase
same,ocular levels between different light groups,"[2]; DC, L/DC, LS",remained relatively constant
